Test results: ChEMBL document CHEMBL2057155, “Synthesis of betulinic acid derivatives as entry inhibitors against HIV-1 and bevirimat-resistant HIV-1 variants” (Bioorg Med Chem Lett, 2012)

Legend:
Liver microsomes [1] = experiment: Half life in human liver microsomes at 1 uM
[2] = tested on: Human immunodeficiency virus 1; experiment: Antiviral activity against wild type HIV1 NL4-3 infected in human MT4 cells assessed as reduction of viral p24 level cells […] relative to wild type HIV1 NL4-3 after 4 days by ELISA; format: functional, organism-based; conditions: Human immunodeficiency virus 1, NL4-3, MT4, 96 h
[3] = tested on: Human immunodeficiency virus 1; experiment: Antiviral activity against HIV1 NL4-3 infected in human TZM-bl cells assessed as reduction in luciferase gene expression by luminescence assay; format: functional, organism-based; conditions: Human immunodeficiency virus 1, NL4-3, TZM-bl
Outline: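 Single-cycle HIV-1 NL4-3 infection of TZM-bl cells; HIV-1 tat-driven luciferase expression after viral entry read as the measure of inhibition. […] control is NL4-3 infection without compound. Values are the mean of two or more independent experiments with standard deviation.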

[4] = tested on: Human immunodeficiency virus 1; experiment: Antiviral activity against HIV1 NL4-3 harboring QVT motif of Gag SP1 V370A mutant infected in human TZM-bl cells by fluorescence assay relative to wild type HIV1 NL4-3; format: functional
Outline: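 Single-round infection of TZM-bl cells with HIV-1 NL4-3 or the NL4-3 V370A mutant. Tat-driven luciferase expression after viral entry was the read-out. Inhibition was taken as the reduction in luciferase signal relative to infected controls without compound, expressed as relative fluorescence units.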

[5] = Cytotoxicity against human MT4 assessed as cell viability after 2 days; format: cell-based; conditions: MT4 cells, read-out: TD50
[6] = tested on: Human immunodeficiency virus 1; experiment: Ratio of EC50 for bevirimat-resistant HIV1 NL4-3 harboring QVT motif of Gag SP1 V370A mutant to EC50 for wild type HIV1 NL4-3; format: functional
Outline: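 Multi-cycle viral replication assay in MT4 cells infected with wild-type HIV-1 NL4-3 or the V370A Gag variant. EC50 was determined against each virus, and the fold ratio was taken as mutant EC50 over wild-type EC50.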

[7] = tested on: Human immunodeficiency virus 1; experiment: Antiviral activity against bevirimat-resistant HIV1 NL4-3 harboring QVT motif of Gag SP1 deltaV370 mutant infected in human MT4 cells assessed as reduction of viral p24 level cells […] relative to wild type HIV1 NL4-3 after 4 days by ELISA; format: functional, organism-based; conditions: Human immunodeficiency virus 1, NL4-3, MT4, 96 h
Outline: (§1)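 Multi-cycle viral replication assay in MT4 cells, run in parallel against wild-type NL4-3 and NL4-3 variants carrying V370A, ΔV370 or ΔT371 in Gag.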

[8] = tested on: Human immunodeficiency virus 1; experiment: Antiviral activity against bevirimat-resistant HIV1 NL4-3 harboring QVT motif of Gag SP1 deltaT371 mutant infected in human MT4 cells assessed as reduction of viral p24 level cells […] relative to wild type HIV1 NL4-3 after 4 days by ELISA; format: functional, organism-based; conditions: Human immunodeficiency virus 1, NL4-3, MT4, 96 h; outline: as §1
Liver microsomes [9] = conditions: human, 1 µM
[10] = Cytotoxicity against human TZM-bl assessed as cell viability at 4 uM after 2 days; format: cell-based; conditions: 48 h
Outline: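 Toxicity to TZM-bl cells was checked within the single-cycle infection assay at 4 μM.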

[11] = tested on: Human immunodeficiency virus 1; experiment: Antiviral activity against bevirimat-resistant HIV1 NL4-3 harboring QVT motif of Gag SP1 V370A mutant infected in human MT4 cells assessed as reduction of viral p24 level cells […] relative to wild type HIV1 NL4-3 after 4 days by ELISA; format: functional, organism-based; conditions: Human immunodeficiency virus 1, NL4-3, MT4, 96 h

Structure (SMILES): C=C(C)[C@@H]1CC[C@]2(C(=O)NCCCCCCCCC(=O)N[C@@H](CCC(N)=O)C(=O)OCc3ccccc3)CC[C@]3(C)[C@H](CC[C@@H]4[C@@]5(C)CC[C@H](O)C(C)(C)[C@@H]5CC[C@]43C)[C@@H]12
- t1/2 (Liver microsomes [1]): 41.01 min
- EC50 [2]: 190 nM
- EC50 [3]: 120 nM
- fold change (FC) [4]: 2
- CC50 at 48 h [5]: 15000 nM
- Ratio EC50 [6]: 5
- EC50 [7]: 23 nM
- EC50 [8]: 26 nM
- CLH (Liver microsomes [9]): 169 µL/min/mg
- Activity [10]: Non-toxic
- EC50 [11]: 50 nM
